This is an account of results in PMC5395284 (Journal of Experimental Pharmacology, 2017).

Series [1] is classed as in vivo, Wistar rat.
In series [2] the test system is hyperlipidemic Wistar rats. The series is described as follows: Plasma lipid levels. In kind it is in vivo, Wistar rat. The conditions noted are these: 4 weeks treatment; for reduction in total cholesterol level: plasma, in comparison to lipid control.
The next series deals with Wistar rat brain. The series is described as follows: Brain neurotransmitter levels. The series is classed as in vivo. The following applies: 4 weeks treatment. The gist of the method:
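Wistar rats on high-fat diet for up to 4 weeks, caged ≤6 per cage at 25°C±2°C. Groups: control, oral SSRI test compound 20 mg/kg b.w., statin test compound 40 mg/kg b.w., or both, for 4 weeks. Brain (100 mg) homogenized in 1 mL 0.1 M perchloric acid with 0.05% EDTA, centrifuged 18,000 rpm, 10 min, 4°C. Mean±SD, n=6; p<0.05 versus lipid control.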

The format of series [3] is in vivo, Wistar rat. This is another data set of the same source.
The conditions of series [4]: after 2-week dosing of FLX; cited from earlier work.
[5] abbreviates: STT+FLX compared to STT monotherapy.
Setting [6] is: STT+FLX for 4 weeks compared to STT-alone treatment.

Regarding `CNCCC(Oc1ccc(C(F)(F)F)cc1)c1ccccc1` (stereo not drawn) [FLX, fluoxetine], the “accumulation in the brain relative to plasma” value in series [1] (after multiple-dose administration) is “multifold higher”. Also, in series [2] (versus lipid control), the “effect on plasma triglyceride level” value is recorded as “failed to produce any significant effect”. For the same molecule, the “reduction in total cholesterol level” value in series [2] is on record as 16.3%. Further, in the series with Wistar rat brain (mean±SD, n=6), the “brain concentration of 5-hydroxytryptamine (5HT)” value amounted to 0.62 ± 0.15 µg/g and the “brain concentration of dopamine” value amounted to 1.48 ± 0.14 µg/g. Besides, the “effect on brain level of HIAA” value in the series with Wistar rat brain (versus control) is recorded as “failed to alter”.

Turning to `CCC(C)(C)C(=O)O[C@H]1C[C@@H](C)C=C2C=C[C@H](C)[C@H](CC[C@@H](O)C[C@@H](O)CC(=O)O)[C@H]21` [STA, simvastatin acid], the “reduction in bioavailability (AUC0−∞) in plasma” value in series [3] (setting [5]) was determined as 36%.

Regarding `CCC(C)(C)C(=O)O[C@H]1C[C@@H](C)C=C2C=C[C@H](C)[C@H](CC[C@@H]3C[C@@H](O)CC(=O)O3)[C@H]21` [STT, simvastatin], in series [3] (setting [6]), the “increase in AUC in plasma” value was determined as 41.6% and the “increase in Cmax in plasma” value is listed as 57.9%. The “percentage increase in AUC0−t in brain” value in series [1] (setting [5]) came to 79%. Also, in series [2] (versus lipid control), the “effect on plasma HDL level” value is given as “increase in plasma HDL level” and the “effect on plasma triglyceride level” value is reported as “significant reduction”. In series [2], the “reduction in total cholesterol level” value was 41.6%. In addition, the “brain concentration of 5-hydroxytryptamine (5HT)” value in the series on Wistar rat brain (mean±SD, n=6) turned out to be 0.45 ± 0.14 µg/g. Moreover, in the series with Wistar rat brain (versus control), the “effect on brain level of HIAA” value is reported as “unaffected” and the “effect on brain level of dopamine” value is listed as “unaffected”.

On to `COc1ccc2c(c1)[C@]13CCCC[C@@H]1[C@H](C2)N(C)CC3` [dextromethorphan], for which the increase in bioavailability in series [4] is 27 fold.

For `COc1ccc2[nH]c([S+]([O-])Cc3ncc(C)c(OC)c3C)nc2c1` (stereo not drawn) [omeprazole], the increase in bioavailability in series [4] is recorded as 7.1 fold.
